Data set [1] has as its system Mus musculus. Briefly: ED6 (natriuretic potency) is the oral dose(mg/kg) required to produce an excretion of 6 milliequivalents of Na+per kilogram during 0-4 hr in male mice (Highest dose tested was 50 mg/kg); Inactive. Details: dose 50 mg/kg. Type of data set: functional, organism-based. The essentials:
(§1)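 Male mice, 16-30 g, fed ad libitum beforehand. Compound in 0.2% hydroxypropylmethylcellulose given po at 10 mL/kg, then 0.9% saline po at 3% of body weight. Five mice pooled per metabolism cage, four cages per dose. Combined urine collected 0-4 h and assayed for Na+, K+, Cl-, uric acid as mequiv/kg per cage. ED6 from regression of Na+ against log dose.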

In data set [2] the test system is Rattus norvegicus. Briefly: ED2(natriuretic potency) is the oral dose(mg/kg) required to produce an excretion of 2 milliequivalents of Na+per kilogram during 0-4 hr in female rats (Highest dose tested was 100 mg/kg). Type of data set: functional. The essentials: (§2)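 Female Sprague-Dawley rats, 175-225 g, on sucrose and water for 18 h, given 5 mg DOCA sc 2 h before dosing. Compound in 0.2% methylcellulose given by gavage at 2 mL/kg, then a 30 mL/kg load of 0.34% NaCl/0.69% KCl. Individual metabolism cages, urine collected 0-4 h for Na+, K+, Cl-. Two-stage two-dose screen at 2 rats/dose, then at least four doses at 4 rats/dose. ED2 taken from regression of Na+ excretion against log dose.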

The test system of data set [3] is Canis familiaris. Briefly: ED5(natriuretic potency) is the oral dose(mg/kg) required to produce an excretion of 5 milliequivalents of Na+per kilogram during 0-6 hr in female dogs (Highest dose tested was 30 mg/kg); Inactive. Further details: dose 30 mg/kg. Type of data set: functional, organism-based. The note with it: Canis lupus familiaris. The essentials:
(§3)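 Female dogs, conscious, one oral dose per dog per experiment. Urine collected and centrifuged; venous plasma drawn at each collection time. Samples assayed for Na+, K+, Cl-, urate and glucose by standard methods. Cumulative Na+ output expressed as mequiv/kg over 6 h, at least two dogs/dose. ED5 read from regression of Na+ excretion against log dose.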

Data set [4] concerns Mus musculus. Put plainly: ED6 (natriuretic potency) is the oral dose(mg/kg) required to produce an excretion of 6 milliequivalents of Na+per kilogram during 0-4 hr in male mice (Highest dose tested was 50 mg/kg). Type of data set: functional. The essentials: as §1
Data set [5] deals with Mus musculus. Briefly: Na+ excretion mequiv/kg in saline-loaded mice administered at a dose 250 […] perorally. Type of data set: ADME, organism-based. The note with it: in vivo, po. The essentials: (§4)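 Saline-loaded male mice, 16-30 g. Compound po in 0.2% hydroxypropylmethylcellulose at 10 mL/kg, vehicle alone for controls, followed by 0.9% saline po at 3% of body weight. Doses were 0.3-250 mg/kg po. Five mice per metabolism cage, four cages per dose, pooled urine collected for 4 h. Na+ reported as mean ± SEM mequiv/kg; ANOVA with Duncan's test or unpaired t test against control.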

Data set [6] relates to Mus musculus. Put plainly: Na+ excretion mequiv/kg in saline-loaded mice administered at a dose 10 […] perorally. The note with it: in vivo, po. Type of data set: ADME, organism-based. The essentials:
as §4

Data set [7] has as its system Mus musculus. Put plainly: Na+ excretion mequiv/kg in saline-loaded mice administered at a dose 50 […] perorally. The note with it: in vivo, po. Type of data set: ADME, organism-based. The essentials:
as §4

Data set [8] is filed under the species Canis familiaris. Put plainly: urate excreted in 6 female dogs during 0-6 hr. Type of data set: ADME, organism-based, Canis lupus familiaris. The note with it: dog, in vivo. The essentials:
(§5)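 Conscious female dogs dosed at 3 mg/kg po, except one reference at 10 mg/kg, one dose per dog. Urine collected to 6 h and centrifuged; heparinized venous plasma taken at each collection. Na+ and urate measured by standard methods, mean ± SEM over 0-6 h. Compared with vehicle by ANOVA/Duncan's test or unpaired t test.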

Data set [9] deals with Canis familiaris. Put plainly: Na+ excretion mequiv/kg in 6 conscious female dogs administered perorally during 0-6 hr. Type of data set: ADME, organism-based, Canis lupus familiaris. The note with it: dog, in vivo, po. The essentials: as §5
Data set [10] can be described thus: urate excreted in 4 Cebus monkey''s during 0-6 hr. Type of data set: ADME. The note with it: in vivo. The essentials: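 Male and female Cebus monkeys, 4-6 per group, fasted for 6 h after dosing, water ad libitum. 20 mg/kg in 0.2% hydroxypropylmethylcellulose at 1.0 mL/kg by nasogastric tube, then water load of 5% body weight. Urine collected in metabolism pans at 2, 6 and 24 h and assayed for uric acid. Urate in mg/kg over 0-6 h, mean ± SEM.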

In data set [11] the test system is Canis familiaris. Briefly: ED5(natriuretic potency) is the oral dose(mg/kg) required to produce an excretion of 5 milliequivalents of Na+per kilogram during 0-6 hr in female dogs (Highest dose tested was 30 mg/kg). Type of data set: functional, Canis lupus familiaris. The essentials: as §3
Data set [12] deals with Rattus norvegicus. Briefly: ED2(natriuretic potency) is the oral dose(mg/kg) required to produce an excretion of 2 milliequivalents of Na+per kilogram during 0-4 hr in female rats (Highest dose tested was 100 mg/kg); Inactive. Type of data set: functional, organism-based. Further details: dose 100 mg/kg. The essentials: as §2

Calls of active or inactive are those of the source. No cut-off for these calls is given here.

Regarding `O=C(O)C1Cc2cc3c(-c4ccccc4Cl)noc3c(Cl)c2O1` (stereo not drawn), the ED6 entry in the data set on Mus musculus [1] is “inactive”. For the same compound, the ED2 in the data set with Rattus norvegicus [2] came out at 22.5 mg/kg.

Take `CCc1noc2c(Cl)c3c(cc12)CC(C(=O)O)O3` (stereo not drawn): in the data set with Canis familiaris [3], the ED5 entry is “inactive”. The ED2 in the data set on Rattus norvegicus [2] came to 3.8 mg/kg. Moreover, the ED6 in the data set on Mus musculus [4] came to 6.8 mg/kg.

Turning to `O=C(O)C1Cc2cc3c(-c4cccs4)noc3c(Cl)c2O1` (stereo not drawn), in the data set on Mus musculus [1], the ED6 result was “inactive”. Besides, the ED2 in the data set with Rattus norvegicus [2] is more than 100 mg/kg.

For `O=C(O)COc1ccc(C(=O)c2cccs2)c(Cl)c1Cl`, the “Na+ excretion” value is on record as 7.7 m equiv kg-1 in the data set on Mus musculus [5], 3.7 m equiv kg-1 with Mus musculus [6], 6.3 m equiv kg-1 with Mus musculus [7] and 1.54 m equiv kg-1 in the data set with Canis familiaris [9]. Moreover, the Excretion in the data set listed under Canis familiaris [8] is 0.8 mg/kg; in [10], 11.81 mg/kg.

Regarding `O=C(O)C1Cc2cc3c(-c4ccccc4)noc3c(Cl)c2O1` (stereo not drawn), in the data set with Rattus norvegicus [2], the ED2 was determined as 27.3 mg/kg. Also, the ED6 in the data set on Mus musculus [4] is 55 mg/kg. Moreover, the ED5 in the data set on Canis familiaris [11] came out at 13.5 mg/kg.

In the case of `O=C(O)C1Cc2cc3c(-c4ccc(F)cc4)noc3c(Cl)c2O1` (stereo not drawn), in the data set on Rattus norvegicus [2], the ED2 was determined as 7.3 mg/kg. Moreover, the ED6 in the data set with Mus musculus [4] amounted to 66 mg/kg.

For `COc1c2c(cc3c(-c4ccccc4F)noc13)CC(C(=O)O)O2` (stereo not drawn), the ED6 entry in the data set with Mus musculus [1] was “inactive”. Besides, the ED2 in the data set with Rattus norvegicus [2] worked out at 210 mg/kg.

`O=C(O)C1Cc2cc3c(-c4ccccc4F)noc3cc2O1` (stereo not drawn): the ED2 entry in the data set with Rattus norvegicus [12] was “inactive”. In the data set with Mus musculus [4], the ED6 is 100 mg/kg.

For `Cc1c2c(cc3c(-c4ccccc4F)noc13)CC(C(=O)O)O2` (stereo not drawn), the ED2 in the data set on Rattus norvegicus [2] is more than 100 mg/kg. Also, the ED6 in the data set on Mus musculus [4] was found to be 7.25 mg/kg. The ED5 in the data set with Canis familiaris [11] was determined as 0.79 mg/kg.

In the case of `Cc1ccccc1-c1noc2c(Cl)c3c(cc12)CC(C(=O)O)O3` (stereo not drawn), the ED2 in the data set on Rattus norvegicus [2] is 14.3 mg/kg. The ED6 in the data set with Mus musculus [4] worked out at 8.4 mg/kg.

As for `NC(=O)C1Cc2cc3c(-c4ccccc4F)noc3c(Cl)c2O1` (stereo not drawn), the ED2 entry in the data set with Rattus norvegicus [12] was “inactive”. Further, in the data set with Mus musculus [4], the ED6 is 39 mg/kg.

Consider `O=C(O)C1Cc2cc3c(-c4cccc(F)c4)noc3c(Cl)c2O1` (stereo not drawn), for which, in the data set with Mus musculus [1], the ED6 entry is “inactive”. The ED2 in the data set on Rattus norvegicus [2] is 63 mg/kg.

With `Cc1noc2c(Cl)c3c(cc12)CC(C(=O)O)O3` (stereo not drawn), in the data set with Mus musculus [1], the ED6 entry is “inactive”. For the same compound, the ED2 with Rattus norvegicus [2] came out at 40 mg/kg.
